From ChEMBL document CHEMBL1122581, “Antiviral activity of C-5 substituted tubercidin analogues” (1984)
≈ marks a conversion by molar mass, not a printed value.

Tests used:
Type in all cases: functional
[1] = test system: Human alphaherpesvirus 1; assay: Compound was tested for the concentration required to reduce HSV-1 (KOS) induced cytopathogenicity by 50% in primary rabbit kidney cell cultures
[2] = species: Oryctolagus cuniculus; assay: Compound was tested for the concentration required to cause a microscopically detectable alteration in normal cell morphology in primary rabbit kidney cell cultures; details: read-out: Min cytotoxic concentration
Procedure, shortened: (§1)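 Uninfected cell monolayers were run in parallel with the antiviral assays and exposed to compound for the same period as the infected cultures. The end point was the lowest concentration giving a microscopically detectable disruption of normal cell morphology.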

[3] = test system: Coxsackievirus B4; assay: Compound was tested for the concentration required to reduce coxsackie virus B4 induced cytopathogenicity by 50% in HeLa cell cultures; details: Enterovirus B
[4] = test system: Vero; assay: Compound was tested for the concentration required to cause a microscopically detectable alteration in normal cell morphology in Vero cell cultures; details: Chlorocebus sabaeus, read-out: Min cytotoxic concentration; procedure, shortened: as §1
[5] = test system: Human alphaherpesvirus 2; assay: Compound was tested for the concentration required to reduce HSV-2 (G) induced cytopathogenicity by 50% in primary rabbit kidney cell cultures
[6] = test system: Poliovirus 1; assay: Concentration required to reduce polio virus type 1 induced cytopathogenicity by 50% in HeLa cell cultures.; details: Enterovirus C
[7] = test system: Vesicular stomatitis virus; assay: Compound was tested for the concentration required to reduce vesicular stomatitis virus induced cytopathogenicity by 50% in HeLa cell cultures
[8] = test system: Coxsackievirus B4; assay: Compound was tested for the concentration required to reduce coxsackie virus B4 induced cytopathogenicity by 50% in Vero cell cultures; details: Enterovirus B
[9] = test system: HeLa; assay: Compound was tested for the concentration required to cause a microscopically detectable alteration in normal cell morphology in HeLa cell cultures; details: Homo sapiens, read-out: Min cytotoxic concentration; procedure, shortened: as §1
[10] = test system: Mammalian orthoreovirus 1; assay: Compound was tested for the concentration required to reduce reovirus type 1 induced cytopathogenicity by 50% in Vero cell cultures
[11] = test system: L1210; assay: Dose required to inhibit proliferation of L-1210 Cells by 50%; details: Mus musculus, read-out: ID50 (the source's name)
Procedure, shortened: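 Inhibition of proliferation of murine leukemia L-1210 cells in exponential growth phase. ID50 is the dose inhibiting cell proliferation by 50%, given plus or minus standard deviation.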

[12] = test system: Sindbis virus; assay: Compound was tested for the concentration required to reduce sindbis virus induced cytopathogenicity by 50% in Vero cell cultures
[13] = test system: Human respirovirus 3; assay: Compound was tested for the concentration required to reduce parainfluenza virus type 3 induced cytopathogenicity by 50% in Vero cell cultures
[14] = test system: Vesicular stomatitis virus; assay: Compound was tested for the concentration required to reduce vesicular stomatitis virus induced cytopathogenicity by 50% in primary rabbit kidney cell cultures
[15] = species: Oryctolagus cuniculus; assay: Concentration required to cause a microscopically detectable alteration in cell morphology in primary rabbit kidney cell cultures.; details: read-out: Min cytotoxic concentration; procedure, shortened: as §1
[16] = test system: Sindbis virus; assay: Concentration required to reduce sindbis virus induced cytopathogenicity by 50% in vero cell cultures.
[17] = test system: Coxsackievirus B4; assay: Concentration required to reduce coxsackie virus B4 induced cytopathogenicity by 50% in vero cell cultures.; details: Enterovirus B
[18] = test system: Vero; assay: Concentration required to cause a microscopically detectable alteration in cell morphology in vero cell cultures.; details: Chlorocebus sabaeus, read-out: Min cytotoxic concentration; procedure, shortened: as §1
[19] = test system: Vesicular stomatitis virus; assay: Concentration required to reduce vesicular stomatitis virus induced cytopathogenicity by 50% in primary rabbit kidney cell cultures.
[20] = test system: Human alphaherpesvirus 2; assay: Concentration required to reduce HSV-2 (G) induced cytopathogenicity by 50% in primary rabbit kidney cell cultures.
[21] = test system: Coxsackievirus B4; assay: Concentration required to reduce coxsackie virus 4 induced cytopathogenicity by 50% in HeLa cell cultures.; details: Enterovirus B
[22] = test system: Human alphaherpesvirus 1; assay: Concentration required to reduce HSV-1 (KOS) induced cytopathogenicity by 50% in primary rabbit kidney cell cultures.
[23] = test system: Vesicular stomatitis virus; assay: Concentration required to reduce vesicular stomatitis virus induced cytopathogenicity by 50% in HeLa cell cultures.
[24] = test system: HeLa; assay: Concentration required to cause a microscopically detectable alteration in cell morphology in HeLa cell cultures.; details: Homo sapiens, read-out: Min cytotoxic concentration; procedure, shortened: as §1
[25] = test system: Mammalian orthoreovirus 1; assay: Concentration required to reduce reovirus type 1 induced cytopathogenicity by 50% in vero cell cultures.
[26] = test system: Human respirovirus 3; assay: Concentration required to reduce parainfluenza virus type 3 induced cytopathogenicity by 50% in vero cell cultures.

Row | Structure (SMILES) | MIC [6] | IC50 [11] | MCC [15] | MIC [16] | MIC [17] | MCC [18] | MIC [19] | MIC [20] | MIC [21] | MIC [22] | MIC [23] | MCC [24] | MIC [25] | MIC [26] | other results
1 | Nc1ncnc2c1ncn2C[C@@H](O)CO | > 400 µg/mL | 170 µg/mL (≈ 813 µM) | – | – | – | – | – | – | – | – | – | – | – | – | MIC [1]: > 400 µg/mL; MCC [2]: ≥ 400 µg/mL; MIC [3]: > 400 µg/mL; MCC [4]: > 400 µg/mL; MIC [5]: > 400 µg/mL; MIC [7]: 10 µg/mL (≈ 47.8 µM); MIC [8]: 400 µg/mL (≈ 1910 µM); MCC [9]: > 400 µg/mL; MIC [10]: 70 µg/mL (≈ 335 µM); MIC [12]: > 400 µg/mL; MIC [13]: 20 µg/mL (≈ 95.6 µM); MIC [14]: 10 µg/mL (≈ 47.8 µM)
2 | Nc1ncnc2c1cc(Br)n2C1O[C@H](CO)[C@@H](O)[C@H]1O (stereo partly specified) | 150 µg/mL (≈ 435 µM) | 36.5 µg/mL (≈ 106 µM) | > 400 µg/mL | > 200 µg/mL | 70 µg/mL (≈ 203 µM) | 400 µg/mL | 300 µg/mL (≈ 869 µM) | > 400 µg/mL | > 200 µg/mL | > 400 µg/mL | 400 µg/mL (≈ 1160 µM) | 400 µg/mL | 70 µg/mL (≈ 203 µM) | 70 µg/mL (≈ 203 µM) | –
3 | Nc1ncnc2c1c(Br)c(Br)n2C1O[C@H](CO)[C@@H](O)[C@H]1O (stereo partly specified) | > 10 µg/mL | 2.31 µg/mL (≈ 5.45 µM) | 100 µg/mL | > 10 µg/mL | 10 µg/mL (≈ 23.6 µM) | 40 µg/mL | > 40 µg/mL | > 40 µg/mL | > 10 µg/mL | > 100 µg/mL | > 10 µg/mL | 40 µg/mL | 10 µg/mL (≈ 23.6 µM) | > 10 µg/mL | –
4 | Nc1ncnc2c1c(CCCO)cn2C1O[C@H](CO)[C@@H](O)[C@H]1O (stereo partly specified) | 7 µg/mL (≈ 21.6 µM) | 1.28 µg/mL (≈ 3.95 µM) | > 40 µg/mL | > 10 µg/mL | 7 µg/mL (≈ 21.6 µM) | 40 µg/mL | 7 µg/mL (≈ 21.6 µM) | > 10 µg/mL | 7 µg/mL (≈ 21.6 µM) | 7 µg/mL (≈ 21.6 µM) | 2 µg/mL (≈ 6.17 µM) | 40 µg/mL | 2 µg/mL (≈ 6.17 µM) | 2 µg/mL (≈ 6.17 µM) | –
5 | Nc1ncnc2c1c(/C=C/Br)cn2C1O[C@H](CO)[C@@H](O)[C@H]1O (stereo partly specified) | > 1 µg/mL | 7.84 µg/mL (≈ 21.1 µM) | > 4 µg/mL | > 1 µg/mL | > 1 µg/mL | 4 µg/mL | > 1 µg/mL | > 1 µg/mL | > 1 µg/mL | > 1 µg/mL | > 1 µg/mL | 4 µg/mL | 1 µg/mL (≈ 2.69 µM) | 1 µg/mL (≈ 2.69 µM) | –
6 | Nc1ncnc2c1c(Cl)c(Cl)n2C1O[C@H](CO)[C@@H](O)[C@H]1O (stereo partly specified) | > 10 µg/mL | 10.1 µg/mL (≈ 30.1 µM) | 40 µg/mL | > 10 µg/mL | > 10 µg/mL | 40 µg/mL | > 40 µg/mL | > 40 µg/mL | > 10 µg/mL | > 40 µg/mL | > 10 µg/mL | 40 µg/mL | > 10 µg/mL | > 10 µg/mL | –
7 | N#C/C=C/c1cn(C2O[C@H](CO)[C@@H](O)[C@H]2O)c2ncnc(N)c12 (stereo partly specified) | 4 µg/mL (≈ 12.6 µM) | 1.36 µg/mL (≈ 4.29 µM) | 100 µg/mL | > 40 µg/mL | > 10 µg/mL | 100 µg/mL | 20 µg/mL (≈ 63 µM) | 20 µg/mL (≈ 63 µM) | 1 µg/mL (≈ 3.15 µM) | 2 µg/mL (≈ 6.3 µM) | 0.4 µg/mL (≈ 1.26 µM) | 4 µg/mL | 20 µg/mL (≈ 63 µM) | 7 µg/mL (≈ 22.1 µM) | –
8 | CC(O)c1cn(C2O[C@H](CO)[C@@H](O)[C@H]2O)c2ncnc(N)c12 (stereo partly specified) | 0.2 µg/mL (≈ 0.645 µM) | 0.111 µg/mL (≈ 0.358 µM) | 10 µg/mL | 7 µg/mL (≈ 22.6 µM) | 2 µg/mL (≈ 6.45 µM) | 40 µg/mL | 0.4 µg/mL (≈ 1.29 µM) | 7 µg/mL (≈ 22.6 µM) | 0.7 µg/mL (≈ 2.26 µM) | 2 µg/mL (≈ 6.45 µM) | 0.2 µg/mL (≈ 0.645 µM) | 40 µg/mL | 0.4 µg/mL (≈ 1.29 µM) | 0.7 µg/mL (≈ 2.26 µM) | –
9 | COC(C)c1cn(C2O[C@H](CO)[C@@H](O)[C@H]2O)c2ncnc(N)c12 (stereo partly specified) | 0.7 µg/mL (≈ 2.16 µM) | 0.404 µg/mL (≈ 1.25 µM) | 100 µg/mL | > 40 µg/mL | 2 µg/mL (≈ 6.17 µM) | 100 µg/mL | > 40 µg/mL | > 40 µg/mL | 0.7 µg/mL (≈ 2.16 µM) | 20 µg/mL (≈ 61.7 µM) | > 10 µg/mL | 10 µg/mL | > 1 µg/mL | 2 µg/mL (≈ 6.17 µM) | –
